The source made the active and inactive calls. No cut-off for these calls is given here.

The term IC50 denotes the point on the concentration scale where inhibition reaches its midpoint.

For experiment [1], the target named is T1, Prostaglandin E synthase (Homo sapiens) (UniProt O14684).
T1 sequence (whole entry): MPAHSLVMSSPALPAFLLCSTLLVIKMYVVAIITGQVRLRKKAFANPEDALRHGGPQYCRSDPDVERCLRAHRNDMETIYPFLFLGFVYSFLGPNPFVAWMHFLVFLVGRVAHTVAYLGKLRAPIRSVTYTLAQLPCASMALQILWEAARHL
The experiment in a line: Inhibition of mPGES1 in human A549 cells assessed as reduction in IL-1beta induced PGE2 release by measuring residual activity at 10 uM using PGH2 as substrate preincubated for 15 mins followed by substrate addition and measured after 1 min by RP-UV-HPLC analysis relative to control. It is filed as cell-based. An outline of the steps: (§1)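 The enzyme source was microsomes from IL-1β-stimulated A549 cells in a cell-free assay. The read-out was enzymatic conversion of PGH2 (20 μM) to PGE2.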

A further experiment addresses T2, Prostaglandin E synthase (Homo sapiens, UniProt O14684).
T2 sequence (O14684 whole entry): T1 sequence (whole entry)
As to the kind of experiment: Inhibition of mPGES1 in human A549 cells assessed as reduction in IL-1beta induced PGE2 release using PGH2 as substrate preincubated for 15 mins followed by substrate addition and measured after 1 min by RP-UV-HPLC analysis. It is filed as cell-based. An outline of the steps:
as §1

Experiment [2] deals with T1, Prostaglandin E synthase (Homo sapiens). The experiment in a line: Inhibition of mPGES1 in human A549 cells assessed as reduction in IL-1beta induced PGE2 release incubated for 24 hrs by ELISA. It is filed as cell-based. An outline of the steps:
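A549 cells were incubated for 24 h at 5 or 10 μM in medium with 1% FBS and 10 ng/mL IL-1β. PGE2 released into the medium was quantified by ELISA against DMSO vehicle-treated cells. Values are mean ± SEM (pg/mL) of two independent experiments.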
For orientation: In an ELISA, binding on a coated surface is turned into a signal by an enzyme label.

In experiment [3] the test system is A549. The experiment in a line: Antiproliferative activity against human A549 cells assessed as inhibition of cell viability incubated for 24 hrs by MTT assay. The format is functional, cell-based. The settings on record: A549, 24 h. The gist of the method: (§2)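 A549 cells were exposed to test compounds in an MTT viability assay (5–100 μM for the 48 h and 72 h exposures). IC50 is the mean ± S.D. of single determinations from three independent experiments.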
(In general: Tetrazolium assays rely on reduction of a dye to a coloured formazan, in cell work by metabolically active cells.)

The subject of experiment [4] is A549. The experiment in a line: Antiproliferative activity against human A549 cells assessed as inhibition of cell viability incubated for 48 hrs by MTT assay. The format is functional, cell-based. To be noted: A549, 48 h. The gist of the method:
as §2

Experiment [5] concerns A549. As to the kind of experiment: Antiproliferative activity against human A549 cells assessed as inhibition of cell viability incubated for 72 hrs by MTT assay. The format is functional, cell-based. The settings on record: A549, 72 h. The gist of the method:
as §2

Experiment [6] deals with A549. As to the kind of experiment: Induction of programmed cell death in human A549 cells assessed as accumulation at subG0/G1 phase at 20 to 30 uM incubated for 48 hrs by propidium iodide staining based flow cytometric analysis relative to control. The format is functional. The gist of the method: (§3)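 A549 human lung epithelial cancer cells were exposed to compound at several concentrations for 48 or 72 h. DNA was then stained with propidium iodide, and the percentage of cells in each cycle phase was measured by flow cytometry. The hypodiploid subG0/G1 fraction was read as cell death. Values are mean ± SEM of two independent experiments, each run in triplicate.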
On the technique in general: Flow cytometry measures light scatter and fluorescence of single cells or particles in a stream.

The test system of experiment [7] is A549. As to the kind of experiment: Induction of programmed cell death in human A549 cells assessed as accumulation at subG0/G1 phase at 20 to 30 uM incubated for 72 hrs by propidium iodide staining based flow cytometric analysis relative to control. The format is functional. The gist of the method:
as §3

The subject of experiment [8] is A549. As to the kind of experiment: Induction of cell cycle arrest in human A549 cells assessed as accumulation at G2/M phase at 30 uM incubated for 72 hrs by propidium iodide staining based flow cytometric analysis. The format is functional. The gist of the method:
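A549 cells were treated at several concentrations for 48 or 72 h, then stained for DNA with propidium iodide. Cell-cycle phase percentages were read by flow cytometry. Values are means ± SEM of two independent experiments, each run in triplicate.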

As for `O=C(Nc1nc2cc(-c3cccc(CO)c3)ccc2s1)c1ccc(F)cc1Cl`, in experiment [1], the Activity was greater than 30%.
With `Cc1cc(C)c(C(=O)Nc2nc3cc(-c4cccc(CO)c4)ccc3s2)o1`, the Activity in [1] is greater than 30%.
Take `O=C(Nc1nc2cc(-c3cccc(CO)c3)ccc2s1)c1ccccc1Br`: in experiment [1], the Activity is greater than 30%.
For the compound `O=C(Nc1nc2ccc(-c3cccc(CO)c3)cc2s1)c1ccc(F)cc1Cl`, the half-inhibitory concentration (IC50) is 1.4 µM at Prostaglandin E synthase, 98.2 µM with A549 [3], 71.4 µM in the experiment with A549 [4] and 28.5 µM with A549 [5]. Besides, the inhibition entry in experiment [2] is “Dose-dependent effect”. In addition, the result with A549 [6] and in the experiment on A549 [7] was inactive.
As to `O=C1OC(O)C(c2cc3ccccc3s2)=C1Br` (stereo unspecified), the IC50 in the experiment with A549 [3] stood at 98.5 µM; in the experiment on A549 [4], 12.5 µM; with A549 [5], 9.1 µM.
Take `O=C(Nc1nc2ccc(-c3cccc(CO)c3)cc2s1)c1ccccc1Br`: the IC50 on Prostaglandin E synthase turned out to be 0.7 µM; with A549 [3], 97.5 µM; in the experiment on A549 [4], 57.5 µM; with A549 [5] it was 18.1 µM. Moreover, the inhibition result in experiment [2] is “Dose-dependent effect”. In addition, the outcome in the experiment on A549 [8] was Active. Further, the values for the Activity with A549 [6] and in the experiment on A549 [7] were 5% and 18%, respectively.
In the case of `NC(=O)c1cccc(-c2ccc3sc(NC(=O)c4c(Cl)cccc4Cl)nc3c2)c1`, in experiment [1], the inhibition result is “inactive”.
For the compound `NC(=O)c1cccc(-c2ccc3sc(NC(=O)c4ccc(F)cc4C(F)(F)F)nc3c2)c1`, the IC50 was determined as 1.7 µM at Prostaglandin E synthase, 98.3 µM with A549 [3], 50.6 µM in the experiment with A549 [4] and 19.2 µM in the experiment on A549 [5]. Further, the inhibition result in experiment [2] was “Dose-dependent effect”. The Activity with A549 [6] is listed as 6%; with A549 [7], 7%.
In the case of `Cc1cc(C)c(C(=O)Nc2nc3cc(-c4cccc(C(N)=O)c4)ccc3s2)o1`, in experiment [1], the inhibition result is “inactive”.
As to `Cc1cc(C)c(C(=O)Nc2nc3ccc(-c4cccc(CO)c4)cc3s2)o1`, the half-maximal inhibitory concentration (IC50) amounted to 2.6 µM on Prostaglandin E synthase, 95 µM with A549 [3], 63.2 µM in the experiment with A549 [4] and 55.2 µM in the experiment with A549 [5]. The inhibition entry in experiment [2] is “Dose-dependent effect”.
Regarding `O=C(Nc1nc2cc(-c3cccc(CO)c3)ccc2s1)c1c(Cl)cccc1Cl`, the Activity in experiment [1] was greater than 30%.

(Values after ChEMBL document CHEMBL4610110, “Targeting mPGES-1 by a Combinatorial Approach: Identification of the Aminobenzothiazole Scaffold to Suppress PGE2 Levels” (ACS Med Chem Lett, 2020).)
